Measurements of several laboratories.
Lines come from different studies, so protocols differ.
Cell line: MCF7
Read-out: cell growth or viability

| Structure (SMILES) | method | concentration | time | quantity | result |
| --- | --- | --- | --- | --- | --- |
| COc1ccc2oc(-c3ccc4nc(N)oc4c3)c/c(=N\c3ccccc3NC(=O)CCN)c2c1 | CCK-8 | 1 µM | – | inhibition | 15% |
| COc1ccc(NC(=O)Nc2cccc(-c3cn(Cc4cccc(Cl)c4)nn3)c2)cc1 | CCK-8 | 50 µM | 48 h | viability | 103% |
| CN(C)CCNC(=O)c1ccc(-c2nc3ccc4[nH]ncc4c3c3c2CCCC3)c(F)c1 | – | – | 72 h | GI50 | 3.32 µM |
| C[C@H](Nc1ccc2c(c1)OCCn1cc(N3C(=O)OC[C@H]3C(F)F)nc1-2)C(N)=O | ATP luminescence | – | 5 days | EC50 | 0.129 µM |
| O=C(Nc1ccc(-c2cn(Cc3ccc(Br)cc3)nn2)cc1)Nc1ccccc1Br | CCK-8 | 50 µM | 72 h | viability | 103% |
| COCCC(=O)Nc1ccccc1/N=c1\cc(-c2ccc3c(c2)OCO3)oc2ccccc12 | CCK-8 | 1 µM | – | inhibition | 9.24% |
| COc1cc(C=NNC(=O)c2nc3ccccc3s2)ccc1O | MTT | 100 µM | 48 h | cell death | 16.6% |
| O=C(Nc1ccc(Cl)cc1)Nc1cccc(-c2cn(Cc3cccc(Br)c3)nn2)c1 | CCK-8 | 50 µM | 72 h | viability | 72.8% |
| O=C(Nc1ccc(Cl)cc1)Nc1cccc(-c2cn(Cc3ccc(Cl)cc3)nn2)c1 | CCK-8 | 50 µM | 72 h | viability | 98.2% |
| CC(C)(C)[C@H](N)C(=O)Nc1ccccc1/N=c1\cc(-c2ccc3c(c2)OCCO3)oc2cc(F)ccc12 | CCK-8 | 1 µM | – | inhibition | 9.85% |
| O=C(Nc1cccc(-c2cn(Cc3ccc(Br)cc3)nn2)c1)Nc1ccccc1Br | CCK-8 | 50 µM | 48 h | viability | 89.7% |
| NCCC(=O)Nc1ccccc1/N=c1\cc(-c2ccc3oc(N)nc3c2)oc2ccccc12 | CCK-8 | 1 µM | – | inhibition | 6% |
| COc1ccc(NC(=O)Nc2cccc(-c3cn(Cc4ccc(Br)cc4)nn3)c2)cc1 | CCK-8 | 50 µM | 48 h | viability | 95.6% |
| COc1ccc2/c(=N/c3ccccc3NC(=O)[C@@H](N)CO)cc(-c3ccc4c(c3)OCCO4)oc2c1 | CCK-8 | 1 µM | – | inhibition | 8.55% |
| COc1ccc(NC(=O)NCc2cn(Cc3ccccc3C)nn2)cc1 | CCK-8 | 50 µM | 72 h | viability | 98.7% |
| Cc1n[nH]c2ccc3nc(-c4ccc(C(=O)NCCN(C)C)cc4F)c4c(c3c12)CCCCC4 | – | – | 72 h | GI50 | 5.72 µM |
| O=C(Nc1ccccc1/N=c1\cc(-c2ccc3c(c2)OCO3)oc2ccccc12)N1CCOCC1 | CCK-8 | 1 µM | – | inhibition | 12.9% |
| O=C(Nc1ccc(Cl)cc1)Nc1ccc(-c2cn(Cc3ccc(Cl)cc3)nn2)cc1 | CCK-8 | 50 µM | 48 h | viability | 94.6% |
| COc1ccc(NC(=O)Nc2ccc(-c3cn(Cc4ccc(Br)cc4)nn3)cc2)cc1 | CCK-8 | 50 µM | 48 h | viability | 98.4% |
| O=C(NCc1cn(Cc2ccc(Br)cc2)nn1)Nc1ccc(Cl)cc1 | CCK-8 | 50 µM | 48 h | viability | 89.8% |
| COc1ccc(NC(=O)NCc2cn(Cc3ccc(Cl)cc3)nn2)cc1 | CCK-8 | 50 µM | 48 h | viability | 90.6% |
| Nc1nc2ccc(-c3c/c(=N\c4ccccc4NC(=O)C4CCNC4)c4ccccc4o3)cc2o1 (centres unmarked) | CCK-8 | 1 µM | – | inhibition | 11.6% |
| O=C(NCc1cn(Cc2ccc(Cl)cc2)nn1)Nc1ccc(Cl)cc1 | CCK-8 | 50 µM | 48 h | viability | 80.8% |
